Assay results from different studies.
Compare with care: the assays were run in different laboratories.
Target: Serine/threonine-protein kinase Chk2 (CHEK2, Homo sapiens, UniProt O96017)

SMILES	read-out	mode	method	tested at	quantity	result
CC(C)(C)c1cc(C=C(C#N)C#N)cc(Br)c1O	enzyme activity	inhibitor	–	0.5 µM	remaining activity	104%
Cn1cc(-c2cccc(N3CCc4c(sc5c4CC(C)(C)C5)C3=O)c2CO)cc(Nc2ccncn2)c1=O	enzyme activity	inhibitor	–	1 µM	inhibition	1%
Cc1nn(C)cc1-c1nc2c(N3CCN(Cc4ccc(Cl)cc4)CC3)c(Cl)cnc2[nH]1	binding	–	competition with immobilised ligand	1 µM	remaining binding	100%
Nc1ncc(-c2nc(N3CCOCC3)nc(N3CCOCC3)n2)c(C(F)F)n1	binding	–	competition with immobilised ligand	10 µM	remaining binding	75%
N#CC1(c2ccccn2)CCN(Cc2cc(C(=O)O)c(=O)n3ccccc23)CC1	cell-free assay	–	competition with immobilised ligand	1 µM	remaining binding	87%
COc1cc(Nc2ncc(F)c(Nc3ccc4c(n3)NC(=O)C(C)(C)O4)n2)cc(OC)c1OC	binding	–	competition with immobilised ligand	10 µM	inhibition	45%
Cn1cc(-c2cc(F)cc(N3CCn4c(cc5c4CCCC5)C3=O)c2CO)cc(Nc2ccc(N3CCN(C4COC4)CC3)cn2)c1=O	enzyme activity	inhibitor	–	0.1 µM	inhibition	11%
O=c1[nH]c2ccccc2n1C1CCN(Cc2ccc(-c3[nH]c4cc5ncnc5cc4nc3-c3ccccc3)cc2)CC1	cell-free assay	–	–	0.5 µM	remaining signal	100%
COc1ncccc1-c1cnn2ccc(N3CCN(C(=O)OC(C)C)CC3)nc12	binding	–	competition with immobilised ligand	1 µM	remaining binding	77%
Cn1cncc1[C@@](O)(COc1ccc(C#N)cc1-c1ccc(OC(F)(F)F)cc1)c1ccc(C#N)cc1	cell-free assay	–	competition with immobilised ligand	1 µM	remaining binding	96%
